Results reported in ChEMBL document CHEMBL1153878, “Hansch analysis of veratric acid derivatives as antimicrobial agents” (2009).
Values after ≈ are worked out from the molar mass of the structure shown.

Columns and labels:
Type in all cases: functional
Staphylococcus aureus = assay: Antibacterial activity against Staphylococcus aureus MTCC 1430 by serial dilution method; design: -logMIC: scale not given here; conditions: for MIC: Staphylococcus aureus, MTCC 1430, read-out: MIC
Summary of the method: (§1)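 Tube serial dilution in 1 ml sterile double strength nutrient broth I.P., test range […] per ml. Inoculum: […] of a saline suspension at 10⁵ cfu/ml from a fresh 24-h culture, grown in double strength nutrient broth at 37 ± 1 °C. […] Exact MIC refined by further dilution of the stock.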

Bacillus subtilis = assay: Antibacterial activity against Bacillus subtilis MTCC 2423 by serial dilution method; design: -logMIC: unit not given here; conditions: for MIC: Bacillus subtilis, MTCC 2423, read-out: MIC; summary of the method: as §1
Escherichia coli = assay: Antibacterial activity against Escherichia coli MTCC 739 by serial dilution method; design: -logMIC: scale not given here; conditions: for MIC: Escherichia coli, MTCC 739, read-out: MIC; summary of the method: as §1
Candida albicans = assay: Antifungal activity against Candida albicans MTCC 227 by serial dilution method; design: -logMIC: unit not given here; conditions: for MIC: Candida albicans, MTCC 227, read-out: MIC
Aspergillus niger = assay: Antifungal activity against Aspergillus niger MTCC 2425 by serial dilution method; design: -logMIC: scale not given here; conditions: for MIC: Aspergillus niger, MTCC 2425, read-out: MIC

| SMILES | MIC (Staphylococcus aureus) [µg/mL] | MIC (Bacillus subtilis) [µg/mL] | MIC (Escherichia coli) [µg/mL] | MIC (Candida albicans) [µg/mL] | MIC (Aspergillus niger) [µg/mL] | -logMIC (Staphylococcus aureus) | -logMIC (Bacillus subtilis) | -logMIC (Escherichia coli) | -logMIC (Candida albicans) | -logMIC (Aspergillus niger) |
| --- | --- | --- | --- | --- | --- | --- | --- | --- | --- | --- |
| COc1ccc(C(=O)Nc2ccc(C)cc2)cc1OC | 18.5 (≈ 68.2 µM) | 13 (≈ 47.9 µM) | 17 (≈ 62.7 µM) | 13 (≈ 47.9 µM) | 12.5 (≈ 46.1 µM) | 1.15 | 1.31 | 1.2 | 1.32 | 1.35 |
| COc1ccc(NC(=O)c2ccc(OC)c(OC)c2)cc1 | 18 (≈ 62.6 µM) | 12 (≈ 41.8 µM) | 19 (≈ 66.1 µM) | 12.5 (≈ 43.5 µM) | 11.5 (≈ 40 µM) | 1.2 | 1.38 | 1.18 | 1.36 | 1.4 |
| COc1ccc(C(=O)Nc2cccc([N+](=O)[O-])c2)cc1OC | 18 (≈ 59.5 µM) | 10.5 (≈ 34.7 µM) | 13 (≈ 43 µM) | 16 (≈ 52.9 µM) | 13 (≈ 43 µM) | 1.22 | 1.46 | 1.36 | 1.27 | 1.36 |
| COc1ccc(C(=O)Nc2ccc(Br)cc2)cc1OC | 19 (≈ 56.5 µM) | 13 (≈ 38.7 µM) | 19 (≈ 56.5 µM) | 15 (≈ 44.6 µM) | 12.5 (≈ 37.2 µM) | 1.25 | 1.4 | 1.25 | 1.34 | 1.44 |
| COC(=O)c1ccc(OC)c(OC)c1 [VERATRIC ACID METHYL ESTER] | 18 (≈ 91.7 µM) | 12 (≈ 61.2 µM) | 18 (≈ 91.7 µM) | 12 (≈ 61.2 µM) | 14 (≈ 71.4 µM) | 1.04 | 1.2 | 1.04 | 1.2 | 1.15 |
| COc1ccc(C(=O)O)cc1OC [VERATRIC ACID] | 18 (≈ 98.8 µM) | 9 (≈ 49.4 µM) | 16 (≈ 87.8 µM) | 11 (≈ 60.4 µM) | 14 (≈ 76.8 µM) | 1.01 | 1.31 | 1.06 | 1.22 | 1.11 |

Molecules with a lower MIC (Staphylococcus aureus), results first:

| MIC (Staphylococcus aureus) [µg/mL] | MIC (Bacillus subtilis) [µg/mL] | MIC (Escherichia coli) [µg/mL] | MIC (Candida albicans) [µg/mL] | MIC (Aspergillus niger) [µg/mL] | SMILES | -logMIC (Staphylococcus aureus) | -logMIC (Bacillus subtilis) | -logMIC (Escherichia coli) | -logMIC (Candida albicans) | -logMIC (Aspergillus niger) |
| --- | --- | --- | --- | --- | --- | --- | --- | --- | --- | --- |
| 17 (≈ 56.2 µM) | 11.5 (≈ 38 µM) | 21 (≈ 69.5 µM) | 14 (≈ 46.3 µM) | 13 (≈ 43 µM) | COc1ccc(C(=O)Nc2ccc([N+](=O)[O-])cc2)cc1OC | 1.25 | 1.41 | 1.16 | 1.32 | 1.35 |
| 17 (≈ 59.2 µM) | 13 (≈ 45.2 µM) | 17 (≈ 59.2 µM) | 15 (≈ 52.2 µM) | 14 (≈ 48.7 µM) | COc1ccccc1NC(=O)c1ccc(OC)c(OC)c1 | 1.23 | 1.34 | 1.23 | 1.29 | 1.32 |
| 17 (≈ 62.7 µM) | 13 (≈ 47.9 µM) | 17 (≈ 62.7 µM) | 10 (≈ 36.9 µM) | 12.5 (≈ 46.1 µM) | COc1ccc(C(=O)Nc2cccc(C)c2)cc1OC | 1.2 | 1.31 | 1.2 | 1.42 | 1.35 |
| 17 (≈ 62.2 µM) | 15 (≈ 54.9 µM) | 19 (≈ 69.5 µM) | 12 (≈ 43.9 µM) | 12 (≈ 43.9 µM) | COc1ccc(C(=O)Nc2cccc(O)c2)cc1OC | 1.2 | 1.26 | 1.16 | 1.36 | 1.36 |
